Assay results pooled from the literature.
Compare with care: the assays were run in different laboratories.
Target: Serine/threonine-protein kinase pim-3 (PIM3, Homo sapiens, UniProt Q86V86)

SMILES	assay	setting	endpoint	result
Cn1c(=O)n(-c2ccc(C(C)(C)C#N)cc2)c2c3cc(-c4cnc5ccccc5c4)ccc3ncc21	enzyme activity, inhibitor	10 µM	remaining activity	87%
O=C(CSc1nc2nccnc2c(=O)n1CCc1ccccc1)Nc1nccs1	enzyme activity, inhibitor	10 µM	inhibition	-7%
Cc1ccc(C(=O)NCc2ccsc2)cc1C#Cc1cn(C(C)C)c2ncnc(N)c12	enzyme activity, inhibitor	1 µM	activity vs control	85%
Cc1cc(-n2nc(Cc3cc(F)cc(C(F)(F)F)c3)nc2C)ccc1C(N)=O	cell-free assay, competition with immobilised ligand	1 µM	remaining binding	100%
COc1cc2c(N3CCN(C(=O)Nc4ccc(OC(C)C)cc4)CC3)ncnc2cc1OCCCN1CCCCC1	cell-free assay	0.5 µM	remaining signal	100%
CCCS(=O)(=O)Nc1ccc(F)c(C(=O)c2c[nH]c3ncc(-c4ccc(Cl)cc4)cc23)c1F	enzyme activity, inhibitor	1 µM	inhibition	< 10%
Cc1cnc(NC2CCOCC2)nc1-n1cnc(C(=O)NC(CN)c2cc(F)cc(Cl)c2)c1 (stereo not drawn)	enzyme activity, inhibitor, radiometric	1 µM	remaining activity	95%
FC(F)(F)c1ccc2c(c1)nc(-c1cccnc1)n2C1CC1	cell-free assay, competition with immobilised ligand	1 µM	remaining binding	100%
COc1cc(Nc2cnc(C#N)c(O[C@H](C)CN(C)C)n2)ncc1-c1cnn(C)c1	enzyme activity, inhibitor, radiometric	10 µM	remaining activity	17%
Cc1noc([C@H]2C[C@@H](c3ccc(C(F)(F)F)cc3)CN(C(=O)N3CCS(=O)(=O)C3)C2)n1	cell-free assay, competition with immobilised ligand	1 µM	remaining binding	91%
N#CCCc1ccc2c(c1)-c1[nH]c3ccc([N+](=O)[O-])cc3c1CC(=O)N2	cell-free assay	0.5 µM	remaining signal	70.9%
Cc1ccc(C(=O)Nc2ccc(CN3CCN(C)CC3)c(C(F)(F)F)c2)cc1C#Cc1cnc2cccnn12	enzyme activity, inhibitor	23.5 nM	remaining activity	100%
COc1cc(/C=C/C(=O)CC(=O)/C=C/c2ccc(O)c(OC)c2)ccc1O	enzyme activity, inhibitor	1 µM	activity vs control	12%
CC(C)(C)C(=O)c1sc(NC2CCCCC2)nc1N	enzyme activity, inhibitor	10 µM	remaining activity	82%
Nc1ncnc2occ(-c3ccc(NC(=O)Nc4cc(C(F)(F)F)ccc4F)cc3)c12	cell-free assay, inhibitor	20 µM	remaining signal	79%
O=C1NC(=O)c2cc(Nc3ccc(F)cc3)c(Nc3ccc(F)cc3)cc21	cell-free assay	0.5 µM	remaining signal	105%
O=C(O)[C@@H]1[C@@H](Cn2nnc3ccccc3c2=O)CC[C@H]1C(=O)c1ccc(OCCC2CCOCC2)cc1	cell-free assay, competition with immobilised ligand	1 µM	remaining binding	84%
CC(C)(C)c1nc(-c2cccc(NS(=O)(=O)c3c(F)cccc3F)c2F)c(-c2ccnc(N)n2)s1	enzyme activity, inhibitor, radiometric	1 µM	remaining activity	100%
CS(=O)(=O)N1CCCC(NC(=O)[C@H](CCC2CCCCC2)NC(=O)c2ccc(CNC(=O)c3cnc4ccccn34)cc2)C1 (stereo partly drawn)	cell-free assay, competition with immobilised ligand	0.1 µM	remaining binding	99%
CNC(=O)c1cc(Oc2ccc(NC(=O)Nc3ccc(Cl)c(C(F)(F)F)c3)cc2)ccn1	enzyme activity, inhibitor	10 µM	inhibition	-16%
Cc1sc(C(=O)NC2COC2)cc1-n1cc(NC(=O)Nc2c(F)cccc2Cl)cn1	enzyme activity, inhibitor	10 µM	remaining activity	129%
CC1=C(C#N)C(c2ccc3c(c2)c(NC(=O)c2ccccc2C)nn3C)C(C#N)=C(C)N1	cell-free assay, competition with immobilised ligand	1 µM	remaining binding	100%
CCCOc1ccc(OC)c(F)c1C(=O)c1ccc(C(=O)N[C@@H]2CNC[C@H]2NC(=O)c2ccc3[nH]ncc3c2)cc1	enzyme activity, inhibitor	10 µM	remaining activity	97%
O=c1nc(-c2ccccn2)sc2ccccc12	binding, competition with immobilised ligand	1 µM	remaining binding	100%
CN(c1ncccc1CNc1nc(Nc2ccc3c(c2)CC(=O)N3)ncc1C(F)(F)F)S(C)(=O)=O	enzyme activity, inhibitor	1 µM	inhibition	21.2%
CS(=O)(=O)NCC[C@H](NC(=O)c1cncc2c1cnn2-c1ccc(F)cc1)c1ccnc(S(C)(=O)=O)c1	cell-free assay, competition with immobilised ligand	1 µM	remaining binding	100%
Oc1cccc(-c2nc(N3CCOCC3)c3oc4ncccc4c3n2)c1	enzyme activity, inhibitor	10 µM	remaining activity	41%
